ChEMBL document CHEMBL4689842, “EUbOPEN Chemogenomics Library wave 1” (2021)

System: HEK-293T
Experiment: Multiplex assay against HEK293T;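 on Population Tubulin-Different-Phenotype (%): share of the cells with healthy nuclei that show this phenotype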
Assay type: toxicity, cell-based
Conditions: human
Procedure, shortened: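 Imaging took place on a CQ1 microscope at 37°C and 5% CO2 once compound had been added to live cells stained at seeding with Hoechst33342, BioTracker Green Microtubule Cytoskeleton Dye, MitoTracker Red and Annexin V Alexa Fluor 680. CellPathfinder machine-learning gating classed cells as Hoechst high-intensity objects or normal cells, classed normal cells as having healthy, pyknosed or fragmented nuclei, and classed pyknosed cells as mitotic or apoptotic. Tubulin, mitochondrial-mass and membrane-permeability phenotypes are per cents of the healthy-nucleus cells.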

[1] = 12 h, 1 µM, compound concentration 1 uM, replicate 1
[2] = 12 h, 1 µM, compound concentration 1 uM, replicate 2
[3] = 12 h, 10 µM, compound concentration 10 uM, replicate 1
[4] = 12 h, 10 µM, compound concentration 10 uM, replicate 2
[5] = 24 h, 1 µM, compound concentration 1 uM, replicate 1
[6] = 24 h, 1 µM, compound concentration 1 uM, replicate 2
[7] = 24 h, 10 µM, compound concentration 10 uM, replicate 1
[8] = 24 h, 10 µM, compound concentration 10 uM, replicate 2
[9] = 48 h, 1 µM, compound concentration 1 uM, replicate 1
[10] = 48 h, 1 µM, compound concentration 1 uM, replicate 2
[11] = 48 h, 10 µM, compound concentration 10 uM, replicate 1
[12] = 48 h, 10 µM, compound concentration 10 uM, replicate 2

CN1C2CCC1CC(OC(c1ccc(F)cc1)c1ccc(F)cc1)C2.Cl (stereo unspecified)
Population Apoptotic (%) [1]: 50%
Population Fragmented Nuclei (%) [1]: 12%
Population Healthy Nuclei (%) [1]: 27%
Population Hoechst High Intensity Objects (%) [1]: 12%
Population Membrane Permeable-Phenotype (%) [1]: 2%
Population Mitochondria Different-Phenotype (%) [1]: 84%
Population Mitotic Cells (%) [1]: 50%
Population Normal (%) [1]: 87%
Population Pyknosed Nuclei (%) [1]: 60%
Population Tubulin-Different-Phenotype (%) [1]: 58%
Total Cell Count [1]: 303
Population Apoptotic (%) [2]: 18%
Population Fragmented Nuclei (%) [2]: 2%
Population Healthy Nuclei (%) [2]: 43%
Population Hoechst High Intensity Objects (%) [2]: 3%
Population Membrane Permeable-Phenotype (%) [2]: 18%
Population Mitochondria Different-Phenotype (%) [2]: 35%
Population Mitotic Cells (%) [2]: 81%
Population Normal (%) [2]: 96%
Population Pyknosed Nuclei (%) [2]: 54%
Population Tubulin-Different-Phenotype (%) [2]: 56%
Total Cell Count [2]: 252
Population Apoptotic (%) [3]: 80%
Population Fragmented Nuclei (%) [3]: 9%
Population Healthy Nuclei (%) [3]: 25%
Population Hoechst High Intensity Objects (%) [3]: 13%
Population Membrane Permeable-Phenotype (%) [3]: 1%
Population Mitochondria Different-Phenotype (%) [3]: 100%
Population Mitotic Cells (%) [3]: 19%
Population Normal (%) [3]: 86%
Population Pyknosed Nuclei (%) [3]: 65%
Population Tubulin-Different-Phenotype (%) [3]: 98%
Total Cell Count [3]: 280
Population Apoptotic (%) [4]: 63%
Population Fragmented Nuclei (%) [4]: 3%
Population Healthy Nuclei (%) [4]: 21%
Population Hoechst High Intensity Objects (%) [4]: 6%
Population Membrane Permeable-Phenotype (%) [4]: 2%
Population Mitochondria Different-Phenotype (%) [4]: 92%
Population Mitotic Cells (%) [4]: 36%
Population Normal (%) [4]: 93%
Population Pyknosed Nuclei (%) [4]: 74%
Population Tubulin-Different-Phenotype (%) [4]: 95%
Total Cell Count [4]: 201
Population Apoptotic (%) [5]: 48%
Population Fragmented Nuclei (%) [5]: 15%
Population Healthy Nuclei (%) [5]: 19%
Population Hoechst High Intensity Objects (%) [5]: 14%
Population Membrane Permeable-Phenotype (%) [5]: 10%
Population Mitochondria Different-Phenotype (%) [5]: 76%
Population Mitotic Cells (%) [5]: 51%
Population Normal (%) [5]: 85%
Population Pyknosed Nuclei (%) [5]: 64%
Total Cell Count [5]: 295
Population Apoptotic (%) [6]: 22%
Population Fragmented Nuclei (%) [6]: 4%
Population Healthy Nuclei (%) [6]: 49%
Population Hoechst High Intensity Objects (%) [6]: 1%
Population Membrane Permeable-Phenotype (%) [6]: 12%
Population Mitochondria Different-Phenotype (%) [6]: 35%
Population Mitotic Cells (%) [6]: 77%
Population Normal (%) [6]: 98%
Population Pyknosed Nuclei (%) [6]: 46%
Population Tubulin-Different-Phenotype (%) [6]: 64%
Total Cell Count [6]: 305
Population Apoptotic (%) [7]: 79%
Population Fragmented Nuclei (%) [7]: 16%
Population Healthy Nuclei (%) [7]: 13%
Population Hoechst High Intensity Objects (%) [7]: 20%
Population Membrane Permeable-Phenotype (%) [7]: 3%
Population Mitochondria Different-Phenotype (%) [7]: 100%
Population Mitotic Cells (%) [7]: 20%
Population Normal (%) [7]: 79%
Population Pyknosed Nuclei (%) [7]: 70%
Population Tubulin-Different-Phenotype (%) [7]: 96%
Total Cell Count [7]: 292
Population Apoptotic (%) [8]: 88%
Population Fragmented Nuclei (%) [8]: 3%
Population Healthy Nuclei (%) [8]: 28%
Population Hoechst High Intensity Objects (%) [8]: 7%
Population Membrane Permeable-Phenotype (%) [8]: 1%
Population Mitochondria Different-Phenotype (%) [8]: 96%
Population Mitotic Cells (%) [8]: 11%
Population Normal (%) [8]: 92%
Population Pyknosed Nuclei (%) [8]: 67%
Population Tubulin-Different-Phenotype (%) [8]: 86%
Total Cell Count [8]: 190
Population Apoptotic (%) [9]: 47%
Population Fragmented Nuclei (%) [9]: 20%
Population Healthy Nuclei (%) [9]: 21%
Population Hoechst High Intensity Objects (%) [9]: 19%
Population Membrane Permeable-Phenotype (%) [9]: 7%
Population Mitochondria Different-Phenotype (%) [9]: 53%
Population Mitotic Cells (%) [9]: 52%
Population Normal (%) [9]: 80%
Population Pyknosed Nuclei (%) [9]: 58%
Population Tubulin-Different-Phenotype (%) [9]: 67%
Total Cell Count [9]: 329
Population Apoptotic (%) [10]: 11%
Population Fragmented Nuclei (%) [10]: 4%
Population Healthy Nuclei (%) [10]: 77%
Population Hoechst High Intensity Objects (%) [10]: 2%
Population Membrane Permeable-Phenotype (%) [10]: 15%
Population Mitochondria Different-Phenotype (%) [10]: 15%
Population Mitotic Cells (%) [10]: 89%
Population Normal (%) [10]: 97%
Population Pyknosed Nuclei (%) [10]: 18%
Population Tubulin-Different-Phenotype (%) [10]: 52%
Total Cell Count [10]: 565
Population Apoptotic (%) [11]: 78%
Population Fragmented Nuclei (%) [11]: 21%
Population Healthy Nuclei (%) [11]: 8%
Population Hoechst High Intensity Objects (%) [11]: 21%
Population Membrane Permeable-Phenotype (%) [11]: 0%
Population Mitochondria Different-Phenotype (%) [11]: 100%
Population Mitotic Cells (%) [11]: 21%
Population Normal (%) [11]: 78%
Population Pyknosed Nuclei (%) [11]: 69%
Population Tubulin-Different-Phenotype (%) [11]: 95%
Total Cell Count [11]: 285
Population Apoptotic (%) [12]: 75%
Population Fragmented Nuclei (%) [12]: 9%
Population Healthy Nuclei (%) [12]: 55%
Population Hoechst High Intensity Objects (%) [12]: 10%
Population Membrane Permeable-Phenotype (%) [12]: 1%
Population Mitochondria Different-Phenotype (%) [12]: 96%
Population Mitotic Cells (%) [12]: 24%
Population Normal (%) [12]: 89%
Population Pyknosed Nuclei (%) [12]: 34%
Population Tubulin-Different-Phenotype (%) [12]: 85%
Total Cell Count [12]: 207
